Published values pooled from the literature.
CDK7 with cyclin H: Cyclin-dependent kinase 7, with cyclin H (CDK7, Homo sapiens, UniProt P50613)
PTGER4: Prostaglandin E2 receptor EP4 subtype (PTGER4, Homo sapiens, UniProt P35408)
Calcitonin-gene-related peptide receptor, CALCRL/RAMP1: Calcitonin-gene-related peptide receptor, CALCRL/RAMP1 (Homo sapiens, UniProt O60894+Q16602)
HTR1B: 5-hydroxytryptamine receptor 1B (HTR1B, Homo sapiens, UniProt P28222)

For `COc1c(C(=O)/C=C(\O)c2ccccc2)ccc2occc12`, the inhibition was -26% (CDK7 with cyclin H; enzyme activity; inhibitor; ADP detection; 10 µM).
With `CCN(CC)c1ccc(C2Nc3ccc(C(=O)c4ccccc4)cc3NC3=C2C(=O)CC(C)(C)C3)cc1` (stereo not shown) the inhibition was 7% (PTGER4; ligand displacement; radioligand; 10 µM).
For `CN(C)C1CCN(CC#Cc2nn(C3CCCC3)c3nc(NCc4ccccc4)ncc23)C1` (stereo not shown), the inhibition was 0% (Tyrosine-protein kinase SYK (SYK, Homo sapiens, UniProt P43405); enzyme activity; inhibitor; FRET; 1 µM).
`Oc1ccc(/C=C/c2cc(O)cc(O)c2)cc1` has an inhibition of 40% (CDK7 with cyclin H; enzyme activity; inhibitor; ADP detection; 10 µM).
The inhibition of `COc1cc(NC(C)=O)c(Cl)cc1C(=O)Nc1nccs1` is reported as -1.3% (Calcitonin-gene-related peptide receptor, CALCRL/RAMP1; cell-free assay; 10 µM).
The inhibition of `N#Cc1cc(Cn2c(N3CCCC3)nc3ccccc32)ccc1F` is reported as -19.3% (HTR1B; ligand displacement; radioligand; 10 µM).
`Ic1cccc2cnccc12` has an inhibition of -6% (PTGER4; ligand displacement; radioligand; 10 µM).
For `O=C(CSc1nc2nccnc2c(=O)n1CCc1ccccc1)Nc1nccs1`, the inhibition was 13% (Phosphatidylinositol 4-phosphate 5-kinase type-1 beta (PIP5K1B, Homo sapiens, UniProt O14986); enzyme activity; inhibitor; 10 µM).
`Cc1ccc(S(=O)(=O)N[C@@H](CC(=O)NC(C)(C)C)C(=O)NCc2ccccc2)cc1` gave an inhibition of at most 50% (Proteasome component C5/PSMB8 (Homo sapiens, UniProt P20618+P28062); enzyme activity; inhibitor; 100 µM).
With `CC(CN(C)C)C(Oc1cccc2ccccc12)c1cccs1` (stereo not shown) the inhibition was under 70% (Sodium-dependent dopamine transporter (Slc6a3, Rattus norvegicus, UniProt P23977); ligand displacement; radioligand; 10 µM; cell membranes).
For `C=C(C)[C@@H](CC=C(C)C)C[C@@]12C[C@@H](CC=C(C)C)C(C)(C)[C@@](CC=C(C)C)(C(=O)C(C(=O)c3ccc(O)c(O)c3)=C1O)C2=O`, the inhibition was 25.8% (CDK7 with cyclin H; enzyme activity; inhibitor; ADP detection; 10 µM).
`O=C(c1ccc(Cl)cc1)N(Cc1ccccc1)C1CCCCC1` has an inhibition of -11.5% (HTR1B; ligand displacement; radioligand; 10 µM).
The inhibition of `CC1=C(/C=C/C(C)=C/C=C/C(C)=C/C=C/C=C(C)/C=C/C=C(C)/C=C/C2=C(C)CCCC2(C)C)C(C)(C)CCC1` is reported as 19.7% (CDK7 with cyclin H; enzyme activity; inhibitor; ADP detection; 10 µM).
`CCN(Cc1ccccc1C(F)(F)F)C(=O)C1CCN(S(=O)(=O)c2ccc3[nH]ncc3c2)CC1` gave an inhibition of 33% (PTGER4; ligand displacement; radioligand; 10 µM).
The inhibition of `Oc1cccc(Nc2nc(-c3ccc(F)cc3F)cs2)c1` is reported as 3% (Calcitonin-gene-related peptide receptor, CALCRL/RAMP1; cell-free assay; 10 µM).
`CC(/C=C/C=C(\C)C(=O)O)=C\C=C\C=C(C)\C=C\C=C(/C)C(=O)O` has an inhibition of 38.3% (CDK7 with cyclin H; enzyme activity; inhibitor; ADP detection; 10 µM).
